# CXCR6 block: CXCR6 receptor inhibitors, primary screen, cell-based, beta-arrestin, luminescence, CHO-K1 PathHunter, 1536-well; AID 602244, 2012; C-X-C chemokine receptor type 6 (Homo sapiens), O00574; inhibition, % at 20 µM; 360,000 compounds, 0.36% hits; in the data active = inhibition above about 34%, passing the limit was not always enough;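 note: antagonist mode with CXCL16 agonist at 10 nM final; 0% = 10 nM CXCL16 with DMSO and 100% = unstimulated wells without agonist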
# APJ agonist: agonists of human apelin receptor APJ, primary screen, CHO-K1 cells, PathHunter beta-arrestin, luminescence; P35414; 0% DMSO wells, 100% apelin; activation, % at 20 µM; 330,000 compounds, 0.11% hits;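 active = activation more than six SD over the plate average, tested at 20 µM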;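 note: 0% = DMSO alone and 100% = apelin-13 at 10 nM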
#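 Material: engineered CHO-K1 APJ arrestin reporter cells; amount: 1000 CHO-K1 reporter cells seeded per well; incubation: compound stimulation 90 min at 25 °C, detection 60 min; signal: luminescent beta-gal fragment complementation, chemiluminescent substrate; read-out basis: APJ agonist activity; controls: DMSO-only wells as negative, 10 nM Apelin-13 as positive control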
# APJ antag: antagonists of human apelin receptor APJ, primary screen, CHO-K1 cells, beta-arrestin complementation, luminescence | P35414 | inhibition, % at 20 µM | 330,000 compounds, 0.32% hits | AID 2521, 2010;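 active = inhibition above about 40% at 20 µM, limit read from the data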;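 note: cells challenged with 10 nM apelin-13 agonist together with compound; plate controls were apelin-13 plus DMSO wells for no effect and DMSO wells lacking apelin-13 for full effect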
# m5-HT2A agonist: mouse Htr2a agonists via beta-arrestin recruitment, primary screen, cell-based, luminescence | CHO-K1 mHTR2A beta-arrestin complementation; percent of 30 µM serotonin response | activation, % at 7.6 µM | 360,000 compounds, 0.66% hits;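 active = activation above a run cutoff, the mean activation of all tested compounds plus 3 SD, cut at about 14% in these data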;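 note: 0% = plate median of compound wells and 100% = 30 µM serotonin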
# Target sequence (P35363 whole entry, looked up): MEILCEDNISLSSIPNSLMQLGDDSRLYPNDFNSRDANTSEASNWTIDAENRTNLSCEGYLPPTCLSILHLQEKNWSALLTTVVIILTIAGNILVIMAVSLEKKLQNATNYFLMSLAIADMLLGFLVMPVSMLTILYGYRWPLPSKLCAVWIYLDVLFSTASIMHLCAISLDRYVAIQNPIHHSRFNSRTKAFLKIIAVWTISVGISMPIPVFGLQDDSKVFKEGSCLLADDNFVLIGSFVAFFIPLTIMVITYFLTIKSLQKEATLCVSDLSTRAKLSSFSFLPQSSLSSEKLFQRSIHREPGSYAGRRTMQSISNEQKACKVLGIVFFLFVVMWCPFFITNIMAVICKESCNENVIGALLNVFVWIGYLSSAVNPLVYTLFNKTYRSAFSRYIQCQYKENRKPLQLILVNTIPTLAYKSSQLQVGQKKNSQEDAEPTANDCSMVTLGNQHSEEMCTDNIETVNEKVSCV
# CCR6 antag: CCR6 receptor antagonists, primary screen, cell-based, CHO-K1, luminescence, beta-arrestin, uHTS; CHO-K1 CCR6 PathHunter beta-arrestin, CCL20-stimulated; C-C chemokine receptor type 6 (Homo sapiens), P51684; 340,000 compounds, 0.49% hits; inhibition, % at 20 µM;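 active = compounds whose inhibition of the agonist-driven luminescence signal at 20 µM reaches about 50%, limit read from the data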;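 note: cells stimulated with CCL20 at 14 nM final; plate controls were DMSO with CCL20 for no effect and DMSO without agonist for full effect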
# EBI2 block: EBI2 receptor antagonists, beta-arrestin recruitment, primary screen, cell-based, luminescence, 7a,25-OHC stimulation, uHTS; 360,000 compounds, 0.81% hits; 7a,25-OHC stimulated; inhibition, % at 5 µM; in the data active = inhibition above about 38%;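 note: enzyme fragment complementation signal reports receptor beta-arrestin coupling in cells; 0% = agonist plus DMSO wells and 100% = wells without agonist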
# OPRM1 ag: OPRM1 agonists via beta-arrestin recruitment, confirmation, counter-screen for mouse HTR2A agonist project, cell-based, luminescence, single concentration; 2,300 compounds, 5.3% hits; activation, % at 9.3 µM; U2OS OPRM1 beta-arrestin PathHunter; DMSO 0%, DAMGO 9.3 µM 100%; shares compounds with m5-HT2A agonist;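 active = mean activation above the mean of DMSO-only wells plus 3 SD, cut at about 0.5% in these data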
# m5-HT2A ag conf: mouse HTR2A agonists, beta-arrestin recruitment, confirmation, cell-based, luminescence, CHO-K1 PathHunter, triplicate | shares compounds with m5-HT2A agonist | DMSO 0%, 30 µM serotonin 100% | activation, % at 7.6 µM | 2,300 compounds, 19% hits;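 active = mean activation across triplicates above the hit threshold derived in the original primary screen, cut at about 15% in these data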
# EBI2 conf: EBI2 antagonist hit retest, beta-arrestin, confirmation, cell-based, single concentration, luminescence, 7a,25-OHC stimulation | 7a,25-OHC antagonism | inhibition, % at 5 µM | 2,400 compounds, 29% hits | shares compounds with EBI2 block;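 active = inhibition of at least 50%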
# EBI2 ag: EBI2 agonist activity of antagonist hits, confirmation, counter-screen for EBI2 antagonist project, cell-based, single concentration, agonist mode, luminescence; shares compounds with EBI2 block; EBI2-expressing cells, 60 min; 0% vehicle, 100% 7α,25-dihydroxycholesterol control; activation, % at 5 µM; 2,400 tested, under 10 active; AID 652000, 2013;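 active = activation of at least 50%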
# bGal cs: E. coli beta-galactosidase enzyme inhibition, confirmation, counter-screen for EBI2 antagonist project, biochemical, luminescence, single concentration; shares compounds with EBI2 block; purified beta-galactosidase, luminescent Galacton Star, 15 min; inhibition, % at 5 µM; 2,400 compounds, 1% hits;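 active = replicate-average signal at least 3 plate SD below neutral wells, shown as high inhibition, flagging enzyme-inhibiting false positives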;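 note: 0% = DMSO wells with enzyme and 100% = wells lacking enzyme; higher means stronger loss of beta-gal luminescence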
# Numbers without * were called inactive; x = no result shown; ! = not confirmed by another sample. Only some compounds are listed: those with a hit (about 2.2% of all), similar ones and a draw of the others.
SMILES,CXCR6 block,APJ agonist,APJ antag,m5-HT2A agonist,CCR6 antag,EBI2 block,OPRM1 ag,m5-HT2A ag conf,EBI2 conf,EBI2 ag,bGal cs
Brc1cccc(CNCCc2ccc3c(c2)OCO3)c1,6.0,-1.3,-0.2,21.2*,-3.0,0.1,1.4*,21.0*,x,x,x
CC(C)CNC(=O)c1c(N)n(Cc2ccc3c(c2)OCO3)c2nc3ccccc3nc12,-8.2,-5.1,14.3,-5.9,-9.8,32.0,x,x,x,x,x
COc1ccc(-n2nnnc2C(c2cc3ccccc3o2)N2CCC(n3c(=O)[nH]c4ccccc43)CC2)cc1 (stereo not drawn),-2.5,x,x,15.7*,x,4.0,x,3.9,x,x,x
C[C@]12CC[C@H](OS(=O)(=O)O)CC1=CC[C@@H]1[C@@H]2CC[C@]2(C)C(=O)CC[C@@H]12,-7.6,-3.1,1.4,14.8*!,7.3,-3.7,0.4,5.7,x,x,x
CC(C)(C)N1CC(C(=O)c2ccccc2)C1c1ccccc1 (stereo not drawn),1.2,x,x,-2.4,1.9,1.8,x,x,x,x,x
O=C1NC(=O)N(c2ccccc2)C(=O)/C1=C/C=C/c1ccco1,8.7,-0.3,-28.7,-1.9,22.2,-1.4,x,x,x,x,x
O=C1C=CC(=O)C=C1,-4.0,-1.4,-2.5,35.2*,78.9*,-8.7,0.9*,3.2,x,x,x
O=C(COc1ccc(Br)cc1)N1CCN(C2CCCC2)CC1,3.8,0.6,11.5,-0.8,0.8,85.2*,x,x,81.5*,-1.4,-6.7
O=C(COc1ccccc1)N1CCN(C2CC3CCC2C3)CC1 (stereo not drawn),-5.3,-4.0,-6.2,-2.5,12.2,36.7,x,x,x,x,x
O=C(NCC1=C(c2cccc3ccccc23)C[C@@H]2CC[C@H]1N2Cc1ccco1)c1ccc([N+](=O)[O-])cc1,8.4,x,x,-4.6,x,19.0,x,x,x,x,x
CCOC(=O)c1cc2ccccc2n1C1CCN(Cc2ccccc2)CC1,5.0,x,x,-9.3,x,12.2,x,x,x,x,x
O=C(COc1ccc2ccccc2c1)N1CCN(Cc2c[nH]c3ccccc23)CC1,-24.6,-4.2,-12.5,34.2*,5.6,83.2*,-0.4,18.9*,52.6*,0.6,8.2
CCCNC(=O)c1c(N)n(Cc2ccc3c(c2)OCO3)c2nc3ccccc3nc12,-1.4,-2.5,20.1,2.7,-11.8,45.2*,x,x,36.2,0.4,2.4
CCOC(=O)c1cccc(C2=C(CNC(=O)c3nccs3)[C@H]3CC[C@@H](C2)N3Cc2ccccc2)c1,8.2,x,x,-4.6,x,12.3,x,x,x,x,x
CC[C@H](C)[C@@H]1NC(=O)CNC(=O)c2csc(n2)[C@H](C(C)(C)O)OC(=O)C(C)(C)[C@H](CCCC(C)(Cl)Cl)OC(=O)c2csc1n2,6.7,x,x,15.4*,x,-63.2,-0.3,5.1,x,x,x
CN(C(=O)Oc1ccc(C(=O)c2ccc(Cl)cc2)cc1)c1ccccc1,-1.5,1.5,4.2,-1.7,-7.8,79.0*,x,x,56.1*,-0.8,-11.1
O=C(COc1ccc(Br)cc1)N1CCN(Cc2c[nH]c3ccccc23)CC1,-2.7,1.3,15.1,55.7*,-5.2,81.3*,-0.1,27.8*,53.9*,1.1,8.8
CCOC(=O)[C@]12Cc3ccc(C)cc3[C@H]1N(C1CCCCC1)C(=O)c1cc(OC)ccc12,28.5,x,x,5.1,x,52.1*,x,x,9.7,2.8,-10.7
O=c1[nH]c2ccccc2n1C1CCN(C(c2ccccc2OC(F)(F)F)c2nnnn2Cc2ccccc2)CC1 (stereo not drawn),4.4,x,x,5.2,x,-23.1,x,x,x,x,x
CN1/C(=C\C=Nc2ccccc2)C(C)(C)c2ccccc21,-6.0,0.7,-15.2,3.1,6.1,13.6,x,x,x,x,x
CCOC(=O)C1(c2ccccc2)CCN(CCC(=O)Nc2ccc(OC)cc2)CC1,-1.3,x,x,-0.3,x,51.9*,x,x,41.2,3.9,3.5
Cn1c(O)c(C(=O)c2ccccc2F)c(=O)n(C)c1=O,-4.2,-2.3,-1.5,-3.8,-17.6,-6.6,x,x,x,x,x
O=C1NCN(c2ccccc2)C12CCN(C(c1cc3ccccc3o1)c1nnnn1Cc1ccccc1)CC2 (stereo not drawn),-4.8,x,x,3.1,x,-8.6,x,x,x,x,x
Cc1cc(=O)oc2cc(OCC(=O)N3CCN(Cc4ccc5c(c4)OCO5)CC3)ccc12,-0.4,-9.2,10.6,-4.2,10.4,10.2,x,x,x,x,x
CCOC(=O)[C@]12Cc3cc(C)ccc3[C@H]1N(CCC(=O)OC)C(=O)c1ccccc12,6.9,x,x,2.2,x,-4.3,x,x,x,x,x
SMILES,CXCR6 block,APJ agonist,APJ antag,m5-HT2A agonist,CCR6 antag,EBI2 block,OPRM1 ag,m5-HT2A ag conf,EBI2 conf,EBI2 ag,bGal cs
CCOC(=O)c1ccc(NC(=O)N2C[C@@H]3C[C@@H](C2)c2cccc(=O)n2C3)cc1,-2.6,-4.1,-12.8,25.4*,-2.2,-2.4,-0.5,-2.3,x,x,x
CO[C@H]1C=CCCC=CC(=O)O[C@H]([C@H](C)C(=O)CCCC2CC(=O)NC(=O)C2)C(C)=C[C@@H](C)[C@@H]1O,0.1,x,x,0.6,x,-6.9,x,x,x,x,x
O=C1NCN(c2ccccc2)C12CCN(C(c1ccnc3ccccc13)c1nnnn1-c1ccc3c(c1)OCCO3)CC2 (stereo not drawn),-6.3,x,x,1.4,x,2.2,x,x,x,x,x
CCOP(=O)(OCC)C(O)c1ccc(Br)cc1 (stereo not drawn),10.8,1.3,-4.8,-3.2,-2.5,-19.9,x,x,x,x,x
NC(Cc1ccc(F)cc1)c1csc(Nc2ncccn2)n1 (stereo not drawn),-5.0,x,x,-1.0,x,-3.6,x,x,x,x,x
CCN(CC)C(=O)N[C@H]1C[C@@H]2c3cccc4[nH]cc(c34)C[C@H]2N(C)C1,-1.0,0.3,6.3,38.9*,-5.5,-2.5,-0.7,92.8*,x,x,x
CC(C)CCNC(=O)c1c(N)n(Cc2ccc3c(c2)OCO3)c2nc3ccccc3nc12,1.3,-4.2,1.5,2.0,-30.3,47.7*,x,x,23.3,-0.4,-9.4
